Experimental findings from ChEMBL document CHEMBL1155327, “2,4-Diamino-quinazolines as inhibitors of beta-catenin/Tcf-4 pathway: Potential treatment for colorectal cancer” (Bioorg Med Chem Lett, 2009) are described below.

≈ marks a conversion by molar mass, not a printed value.

A short description of data set [1]: Cytotoxicity against human SV5A8 cells. It is filed as functional, cell-based. In short, it runs like this:
(§1)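 Reporter cell lines 22C11 and 33.13 with control line 5A8; IC50 from means of at least two experiments; toxicity flagged as the minimal dose where cell killing appeared by Renilla luciferase signal.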

The target in data set [2] is Catenin beta-1 (Homo sapiens) (UniProt P35222). Description: Inhibition of Beta-catenin/Tcf-4 pathway in human Tcf22C11 cell assessed as inhibition of reporter activity by cell-based reporter assay. A general note: A reporter such as luciferase makes a cellular process visible.
The target is the same in data set [3]. Description: Inhibition of Beta-catenin/Tcf-4 pathway in human Tcf 33.13 cell assessed as inhibition of reporter activity by cell-based reporter assay.
Data set [4] is described as follows: Inhibition of […]/Tcf-4 pathway in human Tcf22C11 cell assessed as inhibition of reporter activity by cell-based reporter assay. In kind it is functional. Put shortly:
as §1

A short description of data set [5]: Inhibition of […]/Tcf-4 pathway in human Tcf 33.13 cell assessed as inhibition of reporter activity by cell-based reporter assay. In kind it is functional. Put shortly: as §1
Data set [6] is described as follows: Plasma concentration in nude mouse at 50 mg/kg, po after 8 hrs. In kind it is ADME, organism-based. Also on record: dose 50 mg/kg, route oral. In short, it runs like this:
(§2)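 Tumour-bearing nude mice (n = 4) given one oral dose (50 or 200 mg/kg); plasma and tumour drug concentrations (ng/mL) measured 8 h after dosing; tumour/plasma ratio calculated from these.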

Data set [7] can be described thus: Ratio of Drug level in tumor to mouse plasma at 50 mg/kg, po. Put shortly: as §2
Data set [8] can be described thus: Drug level in tumor of nude mouse bearing HT29 or HCT116 cells at 50 mg/kg, po after 8 hrs. It is filed as ADME, organism-based, Neoplasm, HCT-116. More on the design: dose 50 mg/kg, route oral. As to conditions: read-out: Ct. In short, it runs like this:
as §2

Data set [9] in a line: Oral bioavailability in mouse at 25 mg/kg. In kind it is ADME, organism-based. To be noted: in vivo. In short, it runs like this:
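Female nude mice dosed orally at 25 mg/kg; oral bioavailability (%) determined from pharmacokinetic study.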

Data set [10] is described as follows: Aqueous solubility at pH 7.4. In kind it is physicochemical. In short, it runs like this:
(§3)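 Water solubility measured in µg/mL at pH 7.4 and at pH 3.0.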

In data set [11] the test system is HCT-116. Description: Antitumor activity against human HCT116 cells xenografted in nude mouse assessed as tumor growth inhibition at 200 mg/kg, po after 17 days. In kind it is functional. To be noted: HCT-116, 408 h, read-out: TGI. In short, it runs like this: (§4)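 Nude mice carrying subcutaneous HT29 or HCT116 tumours; oral dosing at 25, 50, 100 or 200 mg/kg once daily for 17 days; tumour volume measured; growth inhibition assessed at end of treatment.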
A general note: Xenograft models place foreign cells or tissue in a host animal.

The nature of data set [12]: Drug level in tumor of nude mouse bearing HT29 or HCT116 tumor at 200 mg/kg, po after 8 hrs. In kind it is ADME, organism-based, Neoplasm. More on the design: dose 200 mg/kg, route oral. To be noted: read-out: Ct. Put shortly: as §2
Data set [13] is described as follows: Ratio of Drug level in tumor to mouse plasma at 200 mg/kg, po. In short, it runs like this:
as §2

The nature of data set [14]: Aqueous solubility at pH 3. In kind it is physicochemical. In short, it runs like this:
as §3

Data set [15] deals with HT-29. Description: Antitumor activity against human HT-29 cells xenografted in nude mouse assessed as tumor growth inhibition at 200 mg/kg, po after 17 days. As to conditions: HT-29, 408 h, read-out: TGI. It is filed as functional. Put shortly:
as §4

The nature of data set [16]: Plasma concentration in mouse at 200 mg/kg, po after 8 hrs. In kind it is ADME, organism-based. Also on record: dose 200 mg/kg, route oral. In short, it runs like this: as §2

As for `Cc1ccc2c(NCc3ccc(NC(=O)C4CCN(Cc5ccccc5)CC4)cc3)nc(N3CCC(N4CCCC4)CC3)nc2c1`, the IC50 in [1] was over 8090 nM; in [2], 960 nM; in data set [3], 850 nM.

As for `Cc1ccc2c(NCc3ccc(NC(=O)C4CCN(Cc5ncc[nH]5)CC4)cc3)nc(N(C)C)nc2c1`, the IC50 in data set [1], in [2] and in data set [3] was over 20000 nM each time.

Regarding `Cc1ccc2c(NCc3ccc(NC(=O)C4CCN(C)CC4)cc3)nc(N(C)C)nc2c1`, the concentration for half-maximal inhibition (IC50) in [1] is over 17300 nM; in data set [2], 1920 nM; in data set [3], 1670 nM.

For `COc1ccc(CN2CCC(C(=O)Nc3ccc(CNc4nc(N(C)C)nc5cc(C)ccc45)cc3)CC2)cc1`, the figures for the IC50 in data set [1], in data set [2] and in [3] were over 6180 nM, 520 nM and 450 nM, respectively.

With `Cc1ccc2c(NCc3ccc(NC(=O)C4CCN(Cc5ccc(Cl)cn5)CC4)cc3)nc(N(C)C)nc2c1`, the half-maximal inhibitory concentration (IC50) is 570 nM in data set [4], over 5400 nM in [1] and 410 nM in data set [5].

In the case of `Cc1ccc2c(NCc3ccc(NC(=O)C4CCN(Cc5ccccc5)CC4)cc3)nc(N3CCCC3)nc2c1`, the concentration for half-maximal inhibition (IC50) in data set [1] was over 7790 nM; in [2], 660 nM; in data set [3], 790 nM.

For the compound `Cc1ccc2c(NCc3ccc(NC(=O)C4CCN(Cc5ccccc5)CC4)cc3)nc(N3CCC3)nc2c1`, the results for the half-maximal inhibitory concentration (IC50) in data set [1], in [2] and in [3] were over 8500 nM, 1000 nM and 800 nM, respectively.

For `Cc1ccc2c(NCc3ccc(NC(=O)C4CCN(Cc5ccc(Cl)cc5)CC4)cc3)nc(N(C)C)nc2c1`, the figures for the half-maximal inhibitory concentration (IC50) in data set [1], in [2] and in [3] were over 3180 nM, 390 nM and 320 nM, respectively.

In the case of `Cc1ccc2c(NCc3ccc(NC(=O)C4CCN(C5CCCCC5)CC4)cc3)nc(N(C)C)nc2c1`, the concentration for half-maximal inhibition (IC50) in data set [1] was over 8320 nM; in [2] it was 750 nM; in data set [3] it was 810 nM.

Turning to `Cc1ccc2c(NCc3ccc(NC(=O)C4CCN(Cc5ccc(F)cc5)CC4)cc3)nc(N(C)C)nc2c1`, the concentration at 8 h came to 440 ng/mL in data set [6] and 70300 ng/mL in data set [8]. The values for the concentration for half-maximal inhibition (IC50) in data set [1], in data set [2] and in data set [3] were over 4820 nM, 220 nM and 190 nM, respectively. Besides, the Ratio in data set [7] was determined as 220. The same compound returned a bioavailability in [9] of 46%.

Turning to `Cc1ccc2c(NCc3ccc(NC(=O)C4CCN(CC(C)C)CC4)cc3)nc(N(C)C)nc2c1`, the IC50 in data set [1] was over 10500 nM; in data set [2], 650 nM; in data set [3] it was 960 nM.

Take `CCNc1nc(NCc2ccc(NC(=O)C3CCN(Cc4ccccc4)CC3)cc2)c2ccc(C)cc2n1`: the IC50 is over 2140 nM in data set [1], 1380 nM in data set [2] and 1130 nM in [3].

Take `Cc1ccc2c(NCc3ccc(NC(=O)C4CCN(Cc5cccc(F)c5)CC4)cc3)nc(N(C)C)nc2c1`: the IC50 was over 4170 nM in data set [1], 330 nM in data set [2] and 350 nM in data set [3].

With `CCCCN1CCC(C(=O)Nc2ccc(CNc3nc(N(C)C)nc4cc(C)ccc34)cc2)CC1`, the IC50 was over 10500 nM in [1], 1470 nM in [2] and 1170 nM in data set [3].

As to `Cc1ccc2c(NCc3ccc(NC(=O)C4CCN(Cc5ccc(F)cc5Cl)CC4)cc3)nc(N(C)C)nc2c1`, the half-maximal inhibitory concentration (IC50) in [1] was over 5910 nM; in data set [2] it was 520 nM; in [3], 210 nM.

Regarding `Cc1ccc2c(NCc3ccc(NC(=O)C4CCN(Cc5ccccc5)CC4)cc3)nc(N(C)C)nc2c1`, the values for the solubility in data set [10] and in data set [14] were 43 µg/mL (≈ 84.5 µM) and over 100 µg/mL, respectively. The figures for the IC50 in data set [1], in data set [2] and in data set [3] were over 7050 nM, 740 nM and 760 nM, respectively. The inhibition in vivo at 200 mg/kg in [11] and in [15] was 20% each time. Moreover, the concentration at 8 h is 90700 ng/mL in [12] and 2970 ng/mL in data set [16]. In data set [13], the Ratio is listed as 40. Also, the bioavailability in data set [9] turned out to be 41%.

Regarding `Cc1ccc(CN2CCC(C(=O)Nc3ccc(CNc4nc(N(C)C)nc5cc(C)ccc45)cc3)CC2)cc1`, the half-inhibitory concentration (IC50) in [1] is over 4150 nM; in data set [2], 470 nM; in data set [3], 500 nM.

For `Cc1ccc2c(NCc3ccc(NC(=O)C4CCN(Cc5ccccc5)CC4)cc3)nc(N3CCN(C)CC3)nc2c1`, the half-maximal inhibitory concentration (IC50) in data set [1] was over 17700 nM; in [2] it was 1580 nM; in data set [3], 1320 nM.

Take `Cc1ccc2c(NCc3ccc(NC(=O)C4CCN(Cc5ccccc5)CC4)cc3)nc(N3CCN[C@@H](C)C3)nc2c1`: the half-inhibitory concentration (IC50) in data set [1] was over 8860 nM; in data set [2] it was 1920 nM; in data set [3], 1460 nM.

With `CCN1CCN(c2nc(NCc3ccc(NC(=O)C4CCN(Cc5ccccc5)CC4)cc3)c3ccc(C)cc3n2)CC1`, the IC50 is over 13000 nM in data set [1], 1260 nM in [2] and 1120 nM in [3].

Regarding `CNc1nc(NCc2ccc(-c3ccccc3C(=O)OC)cc2)c2ccccc2n1`, the IC50 in [2] was found to be 600 nM.

`Cc1ccc2c(NCc3ccc(NC(=O)C4CCN(Cc5ccccc5)CC4)cc3)nc(N3CCCCCC3)nc2c1`: the 50% inhibitory concentration (IC50) in data set [1] is over 6880 nM; in [2] it was 1040 nM; in data set [3] it was 960 nM.

On to `Cc1ccc2c(NCc3ccc(NC(=O)C4CCN(Cc5ccccc5)CC4)cc3)nc(N(C)CCCN(C)C)nc2c1`, for which the concentration for half-maximal inhibition (IC50) is over 8620 nM in data set [1], 1410 nM in [2] and 1310 nM in [3].

With `Cc1ccc2c(NCc3ccc(NC(=O)C4CCN(Cc5ccccc5)CC4)cc3)nc(N3CCNC(CCO)C3)nc2c1` (configuration not stated), the IC50 in [1] was over 8420 nM; in data set [2], 2270 nM; in data set [3], 2120 nM.

`Cc1ccc2c(NCc3ccc(NC(=O)C4CCN(Cc5ccccc5)CC4)cc3)nc(N(C)CCN(C)C)nc2c1`: the concentration for half-maximal inhibition (IC50) is over 8830 nM in data set [1], 2260 nM in data set [2] and 1440 nM in data set [3].

Consider `Cc1ccc2c(NCc3ccc(NC(=O)C4CCN(C(=O)OC(C)(C)C)CC4)cc3)nc(N(C)C)nc2c1`, for which the IC50 is over 4820 nM in data set [1], 760 nM in data set [2] and 850 nM in [3].

`Cc1ccc2c(NCc3ccc(NC(=O)C4CCN(Cc5ccccc5F)CC4)cc3)nc(N(C)C)nc2c1`: the IC50 in [1] is over 6670 nM; in data set [2], 530 nM; in data set [3], 320 nM.

Regarding `Cc1ccc2c(NCc3ccc(NC(=O)C4CCN(Cc5ccco5)CC4)cc3)nc(N(C)C)nc2c1`, the IC50 was over 20000 nM in data set [1], 1830 nM in data set [2] and 1930 nM in [3].

Regarding `Cc1ccc2c(NCc3ccc(NC(=O)C4CCN(Cc5ccncc5)CC4)cc3)nc(N(C)C)nc2c1`, the IC50 was 1180 nM in data set [4], over 8070 nM in data set [1] and 900 nM in [5].

As usually defined, the IC50 is the concentration that gives 50% inhibition. The bioavailability is dose-corrected exposure relative to a reference, in per cent. A high value points to much systemic uptake. As usually defined, the solubility is the dissolved amount per volume that the medium holds. Read a high solubility as much dissolved substance.
